Measured values published in ChEMBL document CHEMBL3046597, “Synthesis of new carboxylesterase inhibitors and evaluation of potency and water solubility” (Chem Res Toxicol, 2001).
Values after ≈ are worked out from the molar mass of the structure shown.

Key:
[1] = molecular target: T1, Liver carboxylesterase B-1 (Rattus norvegicus, UniProt Q63010); assay: Inhibition of carboxylesterase in Fischer 344 Rattus norvegicus (rat) liver microsomes using p-nitrophenyl acetate as substrate incubated for 5 min prior to substrate addition measured for 2 min by spectrophotometric analysis
T1 sequence (Q63010 whole entry): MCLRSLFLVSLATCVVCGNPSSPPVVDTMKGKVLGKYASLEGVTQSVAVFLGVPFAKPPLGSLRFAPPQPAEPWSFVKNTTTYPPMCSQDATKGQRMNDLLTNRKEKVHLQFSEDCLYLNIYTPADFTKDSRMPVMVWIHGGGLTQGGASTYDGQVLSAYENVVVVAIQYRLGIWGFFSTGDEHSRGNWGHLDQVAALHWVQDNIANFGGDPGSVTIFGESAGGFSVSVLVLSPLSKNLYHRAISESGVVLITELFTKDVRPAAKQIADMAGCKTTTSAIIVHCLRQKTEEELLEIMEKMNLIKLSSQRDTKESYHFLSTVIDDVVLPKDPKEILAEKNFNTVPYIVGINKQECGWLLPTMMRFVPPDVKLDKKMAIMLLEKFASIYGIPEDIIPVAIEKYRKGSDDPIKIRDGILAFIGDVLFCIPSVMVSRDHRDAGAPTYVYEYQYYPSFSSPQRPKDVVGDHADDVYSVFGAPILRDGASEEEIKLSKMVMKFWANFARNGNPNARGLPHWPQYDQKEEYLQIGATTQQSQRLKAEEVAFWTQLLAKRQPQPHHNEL
How it was run: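 Livers from 8-week-old rats, perfused with 1% KCl; 100000g microsomal pellet solubilized in 1% n-octyl β-D-glucopyranoside and recentrifuged. Assayed at 0.8 mg/mL protein in 0.1 M sodium phosphate pH 7.4, 30 °C. PNPA 0.5 mM final, read at 405 nm. DMF ≤1%, solvent-corrected.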

[2] = molecular target: T2, Liver carboxylesterase (Sus scrofa, UniProt Q29550); assay: Inhibition of Sus scrofa (pig) carboxylesterase isolated from liver in using p-nitrophenyl acetate as substrate incubated for 5 min prior to substrate addition measured for 2 min by spectrophotometric analysis
T2 sequence (Q29550 whole entry): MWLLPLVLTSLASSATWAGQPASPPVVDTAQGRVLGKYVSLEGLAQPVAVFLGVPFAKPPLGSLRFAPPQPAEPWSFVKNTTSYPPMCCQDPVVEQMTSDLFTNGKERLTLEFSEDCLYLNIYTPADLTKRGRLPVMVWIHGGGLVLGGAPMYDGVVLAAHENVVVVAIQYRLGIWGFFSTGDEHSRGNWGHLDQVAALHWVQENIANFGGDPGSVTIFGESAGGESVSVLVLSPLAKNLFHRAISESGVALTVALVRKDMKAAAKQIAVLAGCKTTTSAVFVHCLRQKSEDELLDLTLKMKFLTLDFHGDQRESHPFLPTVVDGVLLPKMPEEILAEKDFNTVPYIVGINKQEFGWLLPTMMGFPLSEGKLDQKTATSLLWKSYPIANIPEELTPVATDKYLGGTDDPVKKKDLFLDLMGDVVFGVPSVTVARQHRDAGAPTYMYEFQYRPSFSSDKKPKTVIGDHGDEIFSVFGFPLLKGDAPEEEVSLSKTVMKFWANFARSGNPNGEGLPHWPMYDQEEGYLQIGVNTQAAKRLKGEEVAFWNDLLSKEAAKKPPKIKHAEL
How it was run: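 Crude porcine liver carboxylesterase, partially purified, working solution 0.02 mg total protein/mL (0.3 units/mL) in 0.1 M sodium phosphate, pH 7.4; […]. Inhibitors from DMF stocks (≤1% DMF, solvent-corrected). PNPA at 0.5 mM final, 30 °C, kinetic read at 405 nm.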

[3] = molecular target: T3, Juvenile hormone esterase (Trichoplusia ni, UniProt P30809+P30810); assay: Inhibition of Trichoplusia ni (cabbage looper) juvenile hormone esterase isolated from fifth-intsar larval stage using [3H]JH 3 as substrate incubated for 10 min prior to substrate addition measured after 15 min by liquid scintillation counting; assay type: protein assay
T3 sequence (P30809 whole entry): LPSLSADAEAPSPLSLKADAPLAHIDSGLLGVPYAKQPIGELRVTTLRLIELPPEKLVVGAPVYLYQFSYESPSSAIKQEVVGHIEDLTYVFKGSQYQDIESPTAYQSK
T3 sequence (P30810 whole entry): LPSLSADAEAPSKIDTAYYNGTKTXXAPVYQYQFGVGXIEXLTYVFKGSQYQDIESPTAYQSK
How it was run: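 Day-2 fifth-instar larval hemolymph collected with PTU, spun at 1000g, diluted 1:1 in 0.1 M phosphate pH 7.4 with 0.01% PTU, then diluted 300-fold in 0.1 M sodium phosphate pH 7.4 containing 0.1 mg/mL BSA. Inhibitors (DMF ≤1%) preincubated at 30 °C. JH III 5 µM final, 30 °C. Isooctane partition, aqueous-phase radioactivity counted.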

[4] = Solubility of the compound in sodium phosphate buffer at pH 7.4; assay type: physicochemical

Structure (SMILES)	IC50 [1] [nM]	IC50 [2] [nM]	IC50 [3] [nM]	solubility [4] [µM]
CCCCCCCCCCSCC(=O)C(F)(F)F	115	135	20	–
CCCCCCSCC(=O)C(F)(F)F	54.6	54.3	–	–
CCCCCCCCS(=O)(=O)CC(O)(O)C(F)(F)F	24.5	5640	147	1500 (≈ 460 µg/mL)
O=C(CSCCc1ccccc1)C(F)(F)F	162	75.3	–	–
CCCCCCCCSCC(=O)C(F)(F)F	37.2	36.8	1.6	200 (≈ 51.3 µg/mL)

Continued, in another order:

IC50 [1] [nM]	IC50 [2] [nM]	IC50 [3] [nM]	Structure (SMILES)	solubility [4] [µM]
1500	3390	1780	O=S(=O)(CCc1ccccc1)CC(O)(O)C(F)(F)F	–
164	119	15	CCCCCCCCCCCCSCC(=O)C(F)(F)F	–
1290	39000	354	CCCCCCS(=O)(=O)CC(O)(O)C(F)(F)F	–
10.3	473	191	CCCCCCCCCCCCS(=O)(=O)CC(O)(O)C(F)(F)F	–
6.3	1420	119	CCCCCCCCCCS(=O)(=O)CC(O)(O)C(F)(F)F	–
